# Measurements pooled from the literature.
# Each line is one published result; the experiments were not run side by side.
# Observed: cell growth or viability
SMILES,cell line,method,time,IC50
CCC(=O)Nc1nc2cc(-c3ccc4ncn(Cc5ccccc5)c(=O)c4c3)ccc2s1,NCI-H1975,MTT,72 h,> 20000 nM
Nc1ccn([C@@H]2O[C@H](CO)[C@@H](O)C2(F)F)c(=O)n1,HEK293,MTT,24 h,24.2 µg/mL
COc1ccc(C[C@H](N)C(=O)N[C@H]2[C@@H](O)[C@H](n3cnc4c(N(C)C)ncnc43)O[C@@H]2CO)cc1,HEK293,resazurin,72 h,720 nM
CCCCn1cnc2ccc(-c3ccc(NC(=O)Nc4ccc(C(F)(F)F)cc4)nc3)cc2c1=O,NCI-H1975,CCK-8,72 h,6850 nM
CN(C)CCn1cnc2ccc(-c3ccc4sc(NC(=O)Nc5ccc(F)cc5)nc4c3)cc2c1=O,NCI-H1975,MTT,72 h,1390 nM
CCCCC(=O)Nc1ccc(-c2ccc3ncn(CCC)c(=O)c3c2)cc1F,NCI-H1975,CCK-8,72 h,1680 nM
COC[C@H](NC(=O)c1ccn(S(C)(=O)=O)c1)C(=O)Nc1nc(-c2cccc(N3C[C@@H](C)O[C@@H](C)C3)n2)cs1,HCC515,ATP luminescence,7 days,119 nM
CN1CCC(NC2CCc3[nH]c4c(C(N)=O)ccc(-c5ccccc5Cl)c4c3C2)CC1 (centres unmarked),Pfeiffer,,96 h,25.7 nM
CC(C)(C)c1cnc(CSc2cnc(NC(=O)C3CCN(C(=O)CCCCCCCN4Cc5cc6c(cc5C4)C(=O)N(C4CCC(=O)NC4=O)C6=O)CC3)s2)o1 (centres unmarked),A673,MTT,,75.4 nM
COc1cc(C2C3=C(COC3=O)N(CCO)c3cc4c(cc32)CCC4)cc(OC)c1OC (centres unmarked),HEK293,ATP luminescence,48 h,1550 nM
O=C(Nc1cccc(F)c1)Nc1nc2cc(-c3ccc4ncn(Cc5ccccc5)c(=O)c4c3)ccc2s1,NCI-H1975,MTT,72 h,> 20000 nM
Nc1cccc2c1C(=O)N(C1CCC(=O)NC1=O)C2=O (centres unmarked),TMD8,CCK-8,7 days,> 20000 nM
CCCCn1cnc2ccc(-c3ccc(NC(=O)Nc4ccc(Cl)cc4)nc3)cc2c1=O,NCI-H1975,CCK-8,72 h,2550 nM
Nc1nnc(-c2ccccc2O)cc1N1CC2CCC(C1)N2c1ccnc(F)c1,HCC515,ATP luminescence,7 days,> 1000 nM
O=C(Nc1ccc(-c2ccc3ncn(Cc4ccc5c(c4)OCO5)c(=O)c3c2)cn1)c1ccccc1,NCI-H1975,CCK-8,72 h,> 10000 nM
O=C(NCc1ccccc1)Nc1nc2cc(-c3ccc4ncn(Cc5ccccc5)c(=O)c4c3)ccc2s1,NCI-H1975,MTT,72 h,> 20000 nM
CCCCC(=O)Nc1ccc(-c2ccc3ncn(CC4CC4)c(=O)c3c2)cn1,NCI-H1975,CCK-8,72 h,79 nM
COc1ccc(NC(=O)Nc2nc3cc(-c4ccc5ncn(CCN6CCOCC6)c(=O)c5c4)ccc3s2)cc1,NCI-H1975,MTT,72 h,> 20000 nM
CCCCC(=O)Nc1ccc(-c2ccc3ncn(CCC)c(=O)c3c2)cc1,NCI-H1975,CCK-8,72 h,9810 nM
O=C(Nc1ccc(F)cc1)Nc1nc2cc(-c3ccc4ncn(CCC5CCCCC5)c(=O)c4c3)ccc2s1,NCI-H1975,MTT,72 h,5970 nM
